≈ marks a conversion by molar mass, not a printed value.
Assays:
[1] = system: L1210, CEM and HeLa cells; test: Cytostatic activity over the three tumor cell lines; format: cell-based
Summary of the method: (§1)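 Each well is seeded with (5–7.5) × 10^4 tumor cells and exposed to test compound at 100, 20, 4, 0.8, 0.16 and 0.032 μg/mL (5-fold dilutions). Cells grow at 37°C in humidified CO2: 48 h for murine L1210, 72 h for human CEM and HeLa. They are then counted with a Coulter counter. IC50 is the concentration halving proliferation, reported as mean ± SD of at least two to three independent experiments. Cisplatin is the reference.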

Vaccina virus = test: microbe, parasite or virus in culture; format: cell-based, vaccinia virus Lederle strain; settings: Orthopoxvirus vaccinia, HEL, read-out: EC50 Vaccina virus
Punta Toro virus = test: Inhibition of virus-induced cytopathicity, Punta Toro virus in Vero; format: cell-based; settings: Vero cell cultures
Para influenza-3 virus = test: Inhibition of virus-induced cytopathicity, parainfluenza-3 virus in Vero; format: cell-based
Reo virus-1 = test: Inhibition of virus-induced cytopathicity, reovirus-1 in Vero; format: cell-based; settings: Vero cell cultures
[2] = system: human cervix carcinoma HeLa cells; test: Cytostatic assay, inhibition of HeLa cell proliferation; format: cell-based; settings: 72 h, read-out: IC50 HeLa
Summary of the method: as §1

Sindbis virus = test: Inhibition of virus-induced cytopathicity, Sindbis virus in Vero; format: cell-based; settings: Vero cell cultures

`N#Cc1ccc(NC(=S)NN=Cc2ccccc2)cc1` [Ia, 2-Benzylidene-N-(4-cyanophenyl)hydrazinecarbothioamide] was tested, and the “cytostatic activity (in words)” value ([1]; tumor cell lines L1210, CEM, HeLa) was “did not show cytostatic activity”.

`N#Cc1ccc(NC(=S)NN)cc1` [I, N-(4-cyanophenyl)hydrazinecarbothioamide] showed an EC50 (Vaccina virus) of 45 to 50 µg/mL (≈ 234 to 260 µM).

In the case of `N#Cc1ccc(NC(=S)NN=Cc2ccc(N(CCCl)CCCl)cc2)cc1` [Ig, 2-{4-[Bis(2-chloroethyl)amino]benzylidene}-N-(4-cyanophenyl)hydrazinecarbo thioamide], the IC50 ([1]; read-out: IC50 cytostatic activity) is reported as 0.3 to 2.5 µg/mL (≈ 0.714 to 5.95 µM), the “inhibitory activity against Punta Toro virus (in words)” value (Punta Toro virus) is reported as “no inhibitory activity” and the “inhibitory activity against parainfluenza virus-3 (in words)” value (Para influenza-3 virus) is reported as “no inhibitory activity”. The “inhibitory activity against reovirus-1 (in words)” value (Reo virus-1) was “no inhibitory activity”, the IC50 [2] was 0.3 µg/mL (≈ 0.714 µM) and the “inhibitory activity against Sindbis virus (in words)” value (Sindbis virus) was “no inhibitory activity”.

With `CSc1ccc(NC(=S)NN)cc1` [II, N-(4-methylsulfanylphenyl)hydrazinecarbothioamide] the EC50 (Vaccina virus) was 45 to 50 µg/mL (≈ 211 to 234 µM).
